The subject of one assay is MCF7. The assay is described as follows: Cytotoxicity against human ER positive MCF7 cells assessed as cell viability at 1 uM after 72 hrs by MTT assay. Type of assay: functional, cell-based. The procedure, abridged: (§1)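 Lines kept in DMEM with 10% fetal bovine serum and 1% penicillin/streptomycin at 37 °C, 5% CO2. Compound applied at 1 µM for 72 h, then standard MTT reduction read-out. Viability given as mean percentage of formazan formed by treated cells relative to mock-treated cells (0.1% DMSO). Run in quadruplicate, standard error, Student's t-test.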
In general terms: Tetrazolium dyes change colour on reduction, which living cells bring about.

The test system of another assay is MDA-MB-231. Description: Cytotoxicity against human ER negative MDA-MB-231 cells assessed as cell viability at 1 uM after 72 hrs by MTT assay. Type of assay: functional, cell-based. The procedure, abridged:
as §1

Activity calls are given as the source filed them. The rule behind the calls is not given here.

Turning to `COc1cc(-c2ccc[nH]2)[nH]c1/C=C1\N=C(C)C(C(=O)CCC(=O)Oc2ccc3c(c2)CC[C@@H]2[C@@H]3CC[C@]3(C)C(=O)CC[C@@H]23)=C1C`, the result in the assay with MCF7 was inactive. For the same compound, the outcome in the assay with MDA-MB-231 was Active.
In the case of `CC/C(=C(/c1ccc(OCCN(C)C)cc1)c1ccc(OC(=O)CCCCCCCCC(=O)C2=C(C)/C(=C/c3[nH]c(-c4ccc[nH]4)cc3OC)N=C2C)cc1)c1ccccc1`, the outcome in the assay with MCF7 was inactive.

Source of the values: ChEMBL document CHEMBL2417509, “Synthesis and biological evaluation of prodigiosene conjugates of porphyrin, estrone and 4-hydroxytamoxifen” (2013).
